Compounds with a hit are over-represented: about 1.5% of the library has one in this group of screens.
APJ agonist: APJ receptor agonism | P35414 | CHO-K1 APJ PathHunter beta-arrestin, luminescence; 0% DMSO wells, 100% apelin | activation, % at 20 µM | hit rate 0.11% among 330,000 | AID 2520;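 active = activation more than six SD over the plate average, tested at 20 µM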;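 note: 0% = DMSO alone and 100% = apelin-13 at 10 nM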
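Material: CHO-K1 APJ beta-arrestin complementation cell line; Input: cell density 1000 per well; Incubation: compound stimulation 90 min at 25 °C, detection 60 min; Signal: luminescence from split beta-galactosidase complementation, Galacton Star/Emerald II substrate; Controls: DMSO-only wells as negative, 10 nM Apelin-13 as positive control.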
CXCR6 inh: CXCR6 (human) receptor inhibition. O00574. AID 602244. inhibition, % at 20 µM. CHO-K1 PathHunter CXCR6 beta-arrestin, luminescence. hit rate 0.36% among 360,000; in the data active = inhibition above about 34%, passing the limit was not always enough;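 note: antagonist mode with CXCL16 agonist at 10 nM final; 0% = 10 nM CXCL16 with DMSO and 100% = unstimulated wells without agonist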
EBI2 block: blocks human EBI2 receptor beta-arrestin signaling; AID 651636; inhibition, % at 5 µM; hit rate 0.81% among 360,000; P32249; EBI2 beta-arrestin recruitment, luminescence, 7a,25-OHC stimulated; in the data active = inhibition above about 38%;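 note: enzyme fragment complementation signal reports receptor beta-arrestin coupling in cells; 0% = agonist plus DMSO wells and 100% = wells without agonist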
APJ antagonist: APJ receptor antagonism | CHO-K1 APJ beta-arrestin complementation, luminescence | inhibition, % at 20 µM | hit rate 0.32% among 330,000 | AID 2521;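 active = inhibition above about 40% at 20 µM, limit read from the data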;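 note: cells challenged with 10 nM apelin-13 agonist together with compound; plate controls were apelin-13 plus DMSO wells for no effect and DMSO wells lacking apelin-13 for full effect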
CCR6 antagonist: antagonists of human CCR6 receptor; inhibition, % at 20 µM; P51684; CHO-K1 CCR6 PathHunter beta-arrestin, luminescence, CCL20-stimulated; hit rate 0.49% among 340,000;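 active = compounds whose inhibition of the agonist-driven luminescence signal at 20 µM reaches about 50%, limit read from the data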;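 note: cells stimulated with CCL20 at 14 nM final; plate controls were DMSO with CCL20 for no effect and DMSO without agonist for full effect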
Target sequence (P51684 whole entry, looked up): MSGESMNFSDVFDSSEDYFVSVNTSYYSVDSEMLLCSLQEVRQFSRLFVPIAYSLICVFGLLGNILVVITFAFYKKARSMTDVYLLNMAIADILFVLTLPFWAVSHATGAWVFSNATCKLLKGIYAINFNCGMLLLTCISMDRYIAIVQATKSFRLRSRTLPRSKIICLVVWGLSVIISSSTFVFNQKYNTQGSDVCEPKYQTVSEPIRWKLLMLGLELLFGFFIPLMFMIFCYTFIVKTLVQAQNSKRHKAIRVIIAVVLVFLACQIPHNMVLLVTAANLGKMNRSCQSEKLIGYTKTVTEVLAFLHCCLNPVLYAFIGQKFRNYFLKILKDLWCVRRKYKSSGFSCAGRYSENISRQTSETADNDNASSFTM
EBI2 antag conf: confirmation of human EBI2 receptor antagonists | shares compounds with EBI2 block | EBI2 beta-arrestin luminescence, 7a,25-OHC antagonism | inhibition, % at 5 µM | hit rate 29% among 2,400 | AID 651997;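 active = inhibition of at least 50%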
EBI2 ag: activates EBI2, counter-screen for EBI2 antagonists; 2,400 tested, under 10 active; shares compounds with EBI2 block; EBI2-expressing cells, agonist mode, luminescence, 60 min; 0% vehicle, 100% 7α,25-dihydroxycholesterol control; AID 652000; activation, % at 5 µM;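 active = activation of at least 50%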
bGal cs: counter-screen for EBI2 antagonists: E. coli beta-galactosidase inhibition. hit rate 1% among 2,400. shares compounds with EBI2 block. inhibition, % at 5 µM. purified beta-galactosidase, luminescent Galacton Star, 15 min. AID 652176;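 active = replicate-average signal at least 3 plate SD below neutral wells, shown as high inhibition, flagging enzyme-inhibiting false positives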;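 note: 0% = DMSO wells with enzyme and 100% = wells lacking enzyme; higher means stronger loss of beta-gal luminescence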
Numbers without * were called inactive; / = no result shown.

SMILES	APJ agonist	CXCR6 inh	EBI2 block	APJ antagonist	CCR6 antagonist	EBI2 antag conf	EBI2 ag	bGal cs
COc1ccc(CNc2ccc(-c3ccc(OC)cc3)nn2)cc1	3	10	74*	7	-4	39	0	4
OC[C@@H]1CN(Cc2ccc(F)cc2)C[C@H](n2cnc3c(NC4CC4)ncnc32)O1	/	-6	65*	/	/	66*	1	9
Nc1ccccc1C#CCCCCO	-1	-10	-10	-20	-8	/	/	/
COc1ccccc1-c1csc(C(O)c2ccccc2)n1 (stereo not drawn)	/	3	2	/	/	/	/	/
CC1(C(=O)NCc2ccc(C(F)(F)F)cc2)CCN1Cc1ccc(-c2ccccc2)o1 (stereo not drawn)	/	14	7	/	/	/	/	/
CC(C)N(C)c1ncnc2c1ncn2[C@H]1CN(Cc2ccc(Cl)cc2)C[C@@H](CO)O1	/	0	83*	/	/	77*	-2	-9
COc1ccc(-c2cc(-c3ccc(Br)cc3)nc3ncnn23)cc1OC	0	2	60*	6	9	17	1	8
CC(=O)c1cccc(Nc2nc(-c3cccnc3)cs2)c1	0	-1	20	-10	2	/	/	/
Cc1ccc2nc3n(c(=O)c2c1)-c1ccc(Cl)cc1C(=O)NC3Cc1ccccc1 (stereo not drawn)	-2	/	/	10	/	/	/	/
COC(=O)[C@]12CCCCC=C1N(Cc1cccc3ccccc13)C(=O)[C@H](CC(=O)NCCCCc1ccccc1)C2	/	13	47*	/	/	36	1	4
Cc1ccc(C)c(S(=O)(=O)N2CCN(C(=O)CCC(=O)c3cc(C)sc3C)CC2)c1	-4	-2	78*	-1	10	51*	4	3
NC(=O)CSc1nnc(-c2ccc(O)cc2)n1Cc1ccco1	5	-3	-9	0	-1	/	/	/
Cc1ccc(Nc2ccc(NCc3ccccc3)nn2)cc1C	-4	-11	65*	4	-3	45	1	5
CC1=NCCN1CCNC(=O)Nc1ccc(C(C)(C)C)cc1	1	4	-3	9	5	/	/	/
CCN(CC)S(=O)(=O)c1ccc(N2CCCCC2)c(NC(=O)/C(C#N)=C/c2ccc(OC)cc2)c1	-1	-5	42*	-9	12	41	1	-1
Clc1cccc(CN2CCc3c([nH]c4ccccc34)C2)c1	11	-4	27	-33	5	/	/	/
CC(=NNC(=S)N1CCCCC1)c1ccccn1	/	-17	-10	/	/	/	/	/
CCCCNC(=O)C1(C)CCCCN1C(=O)c1ccc2sccc2c1 (stereo not drawn)	/	2	-3	/	/	/	/	/
CC(=O)Nc1ccc(NC(=O)/C=C/c2cccc(C(F)(F)F)c2)cc1	-1	2	-6	1	-2	/	/	/
Cc1ccc2oc(=O)n(CCCOc3ccccc3C)c2c1	-2	9	44*	9	8	39	1	8
CCC1CCCCN1C(=S)Nc1ccc(OC(F)F)cc1 (stereo not drawn)	-2	-5	55*	-4	10	0	0	2
COc1ccc(CCNC(=O)COc2ccc(N(C)S(=O)(=O)c3ccc(Cl)cc3)cc2)cc1	/	9	63*	/	7	34	-1	-14
CN(C)c1ccc(C=C2SC(=S)NC2=O)cc1	/	17	3	/	43	/	/	/
CCc1nc2ccc(C(=O)NCCOc3ccc(OC)cc3)cn2c1N(CC)Cc1ccc(OC)c(OC)c1	/	1	58*	/	/	38	-2	-9
Cc1[nH]c(-c2ccc(F)cc2)cc1C(=O)N1CCN(c2ccccc2)CC1	3	-12	86*	19	1	63*	-1	-21
SMILES	APJ agonist	CXCR6 inh	EBI2 block	APJ antagonist	CCR6 antagonist	EBI2 antag conf	EBI2 ag	bGal cs
CC(C)C1CCN(C(=O)C2CCC(=O)N(CCc3ccc(Cl)cc3)C2)CC1 (stereo not drawn)	-2	-9	79*	-3	5	50*	0	12
Cc1cc(C)cc(NC(=O)C[n+]2ccccc2)c1	-5	1	-12	-2	1	/	/	/
CCCc1nc2ccc(C)cn2c1Cc1ccccc1	/	3	2	/	/	/	/	/
Cc1ccc(CN2C(=O)c3ccccc3C2c2nnnn2C(C)C)cc1 (stereo not drawn)	/	2	-11	/	/	/	/	/
CCCCN1C(=O)C(=O)N(CC(=O)Nc2cc(S(=O)(=O)N(C)C)ccc2C)C1=O	-3	-5	-1	16	14	/	/	/
O=C(COc1ccc(Cl)cc1Br)N1CCN(c2ncccn2)CC1	13	-3	31	15	22	/	/	/
Cc1ccc(N=C2NC(=O)/C(=C/c3cccnc3)S2)cc1C	1	1	47*	3	15	34	0	6
Cc1ccc(C2=NS(=O)(=O)N(C)C(C(=O)NC(C)c3ccccc3)=C2)cc1 (stereo not drawn)	-2	4	40*	9	20	19	1	5
Cn1c(CCN2CCOCC2)nc2cc(NC(=O)c3cccs3)ccc21	0	1	3	-11	-5	/	/	/
COc1ccc([C@H]2CC(=O)C=C(c3ccc(C)c(F)c3)C2)cc1	-4	-1	53*	4	14	46	2	-2
COc1ccc(OCc2nnc(SCC(=O)N3C(C)CCCC3C)o2)cc1 (stereo not drawn)	-4	-5	46*	3	21	24	1	7
COc1ccc(C(=O)C(=O)N2CCC(c3ccccc3)CC2)cn1	/	/	43*	/	/	23	1	6
COc1ccc(COC(=O)CCNC(=O)c2ccc(Cl)cc2)cc1	0	-18	1	-36	6	/	/	/
Nc1ccccc1C(=O)NC1CCCNC1=O (stereo not drawn)	-1	-2	-12	-15	7	/	/	/
Brc1cccc(Nc2nc(-c3cccnc3)cs2)c1	-2	-12	42*	-23	-7	45	2	2
O=[N+]([O-])c1ccc(NN=Cc2ccccc2O)nc1	/	22	16	/	/	/	/	/
COc1ccc(C(=O)N/N=C/c2sc(N3CCOCC3)nc2-c2ccccc2)cc1OC	-1	2	-9	-15	-10	/	/	/
Cc1ccc(N(C(=O)c2snc(C(N)=O)c2N)C(C(=O)NC2CCCC2)c2ccc(C)o2)cc1 (stereo not drawn)	-1	2	68*	20	2	70*	-2	-21
COc1ccc(OCC(O)Cn2cnc(-c3ccc(Br)cc3)c2)cc1 (stereo not drawn)	-3	-10	48*	2	-9	40	1	6

Bioassay records (PubChem BioAssay)
